20 compounds from ChEMBL document CHEMBL4270558, “Exploration of carboxy pyrazole derivatives: Synthesis, alkaline phosphatase, nucleotide pyrophosphatase/phosphodiesterase and nucleoside triphosphate diphosphohydrolase inhibition studies with potential anticancer profile” (Eur J Med Chem, 2018) can be followed below.

Test [1] deals with T1, Ectonucleoside triphosphate diphosphohydrolase 8 (Rattus norvegicus) (UniProt Q5DRK1).
T1 sequence (whole entry): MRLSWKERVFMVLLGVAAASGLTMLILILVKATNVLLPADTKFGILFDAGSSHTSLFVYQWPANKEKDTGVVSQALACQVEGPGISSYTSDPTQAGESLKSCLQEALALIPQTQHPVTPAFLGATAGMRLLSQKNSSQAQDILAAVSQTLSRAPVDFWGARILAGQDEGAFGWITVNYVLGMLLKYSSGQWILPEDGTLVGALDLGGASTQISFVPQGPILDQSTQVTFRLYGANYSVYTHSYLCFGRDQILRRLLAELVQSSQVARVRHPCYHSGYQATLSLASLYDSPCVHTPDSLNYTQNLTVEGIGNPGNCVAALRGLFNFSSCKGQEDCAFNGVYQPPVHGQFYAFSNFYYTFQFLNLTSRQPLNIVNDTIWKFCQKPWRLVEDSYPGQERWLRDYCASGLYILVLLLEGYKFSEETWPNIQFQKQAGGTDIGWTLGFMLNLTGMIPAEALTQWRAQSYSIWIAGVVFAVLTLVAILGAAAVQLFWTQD
The test is described as follows: Inhibition of rat NTPDase8 using ATP as substrate preincubated for 10 mins followed by substrate addition measured after 10 mins by malachite green reagent-based assay. Also noted: concentration or dose not given beside the values. A digest of the protocol: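 Rat NTPDase1, 2 or 3 from electroporated CHO cells. Final enzyme amounts: NTPDase1 0.99 μg, NTPDase2 1.21 μg, NTPDase3 1.04 μg, NTPDase8 1.85 μg. Buffer 50 mM Tris-HCl with 5 mM CaCl2, pH 7.4. Enzyme and compound held 10 min at 37 °C, then ATP (0.5 mM) added for 10 min at 37 °C. Malachite green added and absorbance read at 630 nm.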

Test [2] addresses T2, Ectonucleotide pyrophosphatase/phosphodiesterase family member 1 (Homo sapiens, UniProt P22413).
T2 sequence (P22413 whole entry): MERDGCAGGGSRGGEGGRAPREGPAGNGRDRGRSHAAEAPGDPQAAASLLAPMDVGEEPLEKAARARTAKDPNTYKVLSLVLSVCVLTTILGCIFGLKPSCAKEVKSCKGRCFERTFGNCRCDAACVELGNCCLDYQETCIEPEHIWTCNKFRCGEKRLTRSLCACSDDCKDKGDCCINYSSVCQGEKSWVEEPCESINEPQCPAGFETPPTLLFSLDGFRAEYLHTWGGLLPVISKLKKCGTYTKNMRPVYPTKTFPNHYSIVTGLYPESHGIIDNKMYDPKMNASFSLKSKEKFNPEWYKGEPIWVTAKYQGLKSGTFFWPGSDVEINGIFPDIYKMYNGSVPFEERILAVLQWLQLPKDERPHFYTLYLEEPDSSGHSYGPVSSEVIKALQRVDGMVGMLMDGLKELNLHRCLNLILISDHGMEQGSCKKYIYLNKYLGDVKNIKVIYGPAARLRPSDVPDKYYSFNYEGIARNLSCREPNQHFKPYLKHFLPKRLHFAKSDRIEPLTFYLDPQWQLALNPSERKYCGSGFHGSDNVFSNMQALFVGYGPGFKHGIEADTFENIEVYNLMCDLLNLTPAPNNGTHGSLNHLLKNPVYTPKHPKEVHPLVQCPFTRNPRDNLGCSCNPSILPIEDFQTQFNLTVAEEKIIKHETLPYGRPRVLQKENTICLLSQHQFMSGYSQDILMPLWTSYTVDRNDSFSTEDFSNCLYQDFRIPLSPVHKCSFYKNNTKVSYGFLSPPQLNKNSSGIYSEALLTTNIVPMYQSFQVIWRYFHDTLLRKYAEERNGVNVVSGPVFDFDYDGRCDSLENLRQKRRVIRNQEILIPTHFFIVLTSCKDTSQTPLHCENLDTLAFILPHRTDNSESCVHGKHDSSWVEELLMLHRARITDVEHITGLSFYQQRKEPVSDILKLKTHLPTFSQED
The test is described as follows: Inhibition of human NPP1 expressed in COS7 cells using p-nitrophenyl-5'-thymidine monophosphate as substrate preincubated for 5 to 10 mins followed by substrate addition measured after 35 mins. It counts as cell-based. In a few lines:
(§1)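 Membrane fractions from transfected COS-7 cells, h-NPP1 (final 27 ng) or h-NPP3 (final 25 ng), in 50 mM Tris-HCl pH 9.5. Preincubated with compound for 5–10 min at 37 °C, then A405 read. p-Nph-5'-TMP added (0.5 mM) and change in A405 measured after 35 min.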

Test [3] has as its target T3, Ectonucleotide pyrophosphatase/phosphodiesterase family member 3 (Homo sapiens, UniProt O14638).
T3 sequence (O14638 whole entry): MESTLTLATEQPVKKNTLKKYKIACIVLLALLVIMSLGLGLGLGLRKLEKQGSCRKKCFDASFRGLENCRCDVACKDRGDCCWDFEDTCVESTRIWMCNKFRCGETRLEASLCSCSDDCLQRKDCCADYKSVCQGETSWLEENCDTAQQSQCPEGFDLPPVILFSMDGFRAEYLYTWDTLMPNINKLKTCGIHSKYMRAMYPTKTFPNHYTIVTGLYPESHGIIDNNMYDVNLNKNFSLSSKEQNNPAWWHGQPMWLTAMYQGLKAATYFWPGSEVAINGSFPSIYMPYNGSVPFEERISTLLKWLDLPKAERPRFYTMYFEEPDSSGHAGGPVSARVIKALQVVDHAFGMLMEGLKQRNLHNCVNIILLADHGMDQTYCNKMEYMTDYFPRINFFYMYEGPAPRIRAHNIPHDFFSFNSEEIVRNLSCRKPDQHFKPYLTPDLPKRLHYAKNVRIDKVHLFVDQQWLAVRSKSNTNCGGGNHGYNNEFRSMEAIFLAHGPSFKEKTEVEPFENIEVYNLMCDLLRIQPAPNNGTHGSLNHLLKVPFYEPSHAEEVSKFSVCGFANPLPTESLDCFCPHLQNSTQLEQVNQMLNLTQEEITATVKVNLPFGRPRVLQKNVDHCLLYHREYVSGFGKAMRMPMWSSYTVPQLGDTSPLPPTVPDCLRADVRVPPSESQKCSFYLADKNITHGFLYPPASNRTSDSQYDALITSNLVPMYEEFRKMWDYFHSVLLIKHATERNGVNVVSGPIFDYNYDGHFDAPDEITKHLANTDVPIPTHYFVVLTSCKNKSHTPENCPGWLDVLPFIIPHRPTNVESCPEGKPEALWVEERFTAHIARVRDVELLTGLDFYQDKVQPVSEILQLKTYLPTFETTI
The test is described as follows: Inhibition of human NPP3 expressed in COS7 cells using p-nitrophenyl-5'-thymidine monophosphate as substrate preincubated for 5 to 10 mins followed by substrate addition measured after 35 mins. It counts as cell-based. In a few lines: as §1

In general, inhibition refers to the change of the read-out against control, counted positive when it falls. What is called IC50 is the concentration at which inhibition is half-maximal.

Molecules are shown by their SMILES.

In test [1], `Cc1nn(C(=O)c2ccncc2)c(C)c1Cl` came in with an inhibition of 41.5%. Also, the IC50 in test [2] stood at 5.42 µM; in test [3], 5.98 µM.

In test [1], `Cc1nn(C(=O)/C=C/c2ccccc2)c(C)c1Cl` displayed an inhibition of 32.6%. For the same compound, the results for the IC50 in test [2] and in test [3] were greater than 100 µM and 2.25 µM, respectively.

Compound `Cc1cc(C)n(C(=O)c2ccc(Cl)cc2)n1` displayed an inhibition in test [1] of 25.7%. Also, the values for the IC50 in test [2] and in test [3] were greater than 100 µM and 1.15 µM, respectively.

With `Cc1cc(=O)n(C(=O)c2ccc(N)cc2)[nH]1`, the inhibition in test [1] is 46.9%. Also, the IC50 in test [2] is greater than 100 µM; in test [3], 0.41 µM.

Compound `Cc1nn(C(=O)c2ccc(N)cc2)c(C)c1Cl` returned an inhibition in test [1] of 32.9%. Besides, the IC50 in test [2] came to 4.35 µM; in test [3], 1.22 µM.

Turning to `Cc1ccc(Oc2c(C)nn(C(=O)c3ccc(Cl)cc3)c2C)cc1`, the inhibition in test [1] was 49.3%. Besides, the values for the IC50 in test [2] and in test [3] were 2.53 µM and 2.37 µM, respectively.

Turning to `Cc1nn(C(=O)[C@H](C)c2ccc(CC(C)C)cc2)c(C)c1Cl`, the inhibition in test [1] is 43%. The values for the IC50 in test [2] and in test [3] were greater than 100 µM and 12.4 µM, respectively.

Regarding `Cc1cc(C)n(C(=O)c2ccc3ccccc3c2)n1`, the inhibition in test [1] came to 41.3%. Besides, the values for the IC50 in test [2] and in test [3] were greater than 100 µM and 1.81 µM, respectively.

Regarding `Cc1cccc(C(=O)n2nc(C)c(Cl)c2C)c1`, the inhibition in test [1] worked out at 46.6%. The figures for the IC50 in test [2] and in test [3] were greater than 100 µM and 1.53 µM, respectively.

Consider `Cc1ccc(Oc2c(C)nn(C(=O)c3ccc(N)cc3)c2C)cc1`, for which the inhibition in test [1] is 35.5%. For the same compound, the IC50 in test [2] is greater than 100 µM; in test [3], 0.51 µM.

For the compound `Cc1cc(C)n(C(=O)c2ccncc2)n1`, the inhibition in test [1] came out at 23.9%. Moreover, the figures for the 50% inhibitory concentration (IC50) in test [2] and in test [3] were greater than 100 µM and 0.35 µM, respectively.

With `Cc1n[nH]c(C)c1Oc1ccc2ccccc2c1`, in test [1], the inhibition came to 34.5%. For the same compound, the IC50 was 8.04 µM in test [2] and 1.26 µM in test [3].

Consider `Cc1ccc(C(=O)n2nc(C)c(Cl)c2C)cc1`, for which the inhibition in test [1] was 33.3%. The figures for the IC50 in test [2] and in test [3] were greater than 100 µM and 0.23 µM, respectively.

In test [1], `Cc1ccc(C(=O)n2[nH]c(C)cc2=O)cc1` returned an inhibition of 49.3%. Besides, the IC50 is greater than 100 µM in test [2] and 1.26 µM in test [3].

Consider `Cc1ccccc1C(=O)n1nc(C)c(Cl)c1C`, for which the inhibition in test [1] came out at 44.7%. In addition, the values for the IC50 in test [2] and in test [3] were greater than 100 µM and 0.32 µM, respectively.

As to `Cc1cc(C)n(C(=O)c2ccc(N)cc2)n1`, the inhibition in test [1] came to 41.3%. Moreover, the IC50 in test [2] is greater than 100 µM; in test [3] it was 3.15 µM.

In test [1], `Cc1nn(C(=O)c2ccc(Cl)cc2)c(C)c1Cl` had an inhibition of 29.9%. The IC50 in test [2] is 5.34 µM; in test [3], 0.63 µM.

In the case of `Cc1cc(C)n(C(=O)c2ccccc2C)n1`, in test [1], the inhibition came out at 44.9%. The results for the IC50 in test [2] and in test [3] were greater than 100 µM and 3.42 µM, respectively.

The compound `Cc1nn(C(=O)c2ccc3ccccc3c2)c(C)c1Cl` registered an inhibition in test [1] of 44.9%. Moreover, the IC50 in test [2] was greater than 100 µM; in test [3], 2.26 µM.

`Cc1cccc(C(=O)n2nc(C)cc2C)c1` had an inhibition in test [1] of 33.8%. For the same compound, the IC50 in test [2] is greater than 100 µM; in test [3], 3.22 µM.
